# Screening data from PubChem.
# STAT3 activator – IL-6 driven STAT3 reporter potentiators, primary screen, U3A cells, luciferase, luminescence, MLSCN library. activation (% of control), % at 5.6 µM. AID 871, 2007. IL-6 STAT3-luciferase reporter; 100% = signal with IL-6 EC80 alone. 190,000 tested, 0.91% active;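 active = activation above the screen-wide mean of compound activation plus 3 SD, cut at about 130% in these data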;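 also: 0% = background luminescence of wells with medium and substrate only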
#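 Material: human STAT1-deficient U3A cells with stable STAT3-luciferase reporter / Probe or stimulus: IL-6 stimulus at 33 ng/mL final / Schedule: 1 h compound pre-exposure, 6 h IL-6 stimulation, 37 °C / Technique: luminescence / Read-out basis: percent of IL-6-only median luminescence / Control set: IL-6-only high control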
# STAT1 blocker – STAT1 signaling inhibitors, primary screen, cell-based, HTS, luciferase reporter | NIH 3T3 STAT1-luciferase reporter, IFN-gamma, luminescence | inhibition, % at 5.5 µM | 200,000 tested, 0.35% active | AID 920, 2007;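 active = inhibition above a set limit, the mean inhibition across all tested compounds plus 3 SD, cut at about 34% in these data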;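 also: 0% = IFN-gamma with DMSO and 100% = IFN-gamma with 300 µM nifuroxazide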
# STAT1 act – STAT1 signaling activators, primary screen, cell-based, HTS, luciferase reporter; NIH 3T3 STAT1-luciferase reporter, IFN-gamma, luminescence; 100% = IFN-gamma alone, no compound; activation (% of control), % at 5.5 µM; 200,000 tested, 2.6% active;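 active = activation above the screen-wide mean activation plus 3 SD, cut at about 130% in these data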;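 also: raw ratio to IFN-gamma control signal so 100% means no change and 0% no light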
# STAT3 inh – IL-6 driven STAT3 reporter inhibitors, primary screen, U3A cells, luciferase, luminescence, MLSCN library. 190,000 tested, 0.89% active. inhibition, % at 5.5 µM. IL-6 STAT3-luciferase reporter; host cell line lacks STAT1;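 active = inhibition above the mean inhibition across all screened compounds plus 3 SD, cut at about 44% in these data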;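 also: 0% = DMSO only wells and 100% = 100 µM nifuroxazide control wells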
# Numbers without * were called inactive; x = no result shown. Only some compounds are listed: those with a hit (about 4.3% of all), similar ones and a draw of the others.
SMILES,STAT3 activator,STAT1 blocker,STAT1 act,STAT3 inh
O=C(Nc1ccc2c(c1)OCO2)C1CCN(C(=O)c2ccc([N+](=O)[O-])cc2)CC1,100.2,2.5,97.8,8.1
CC(=O)Cn1cnc2sc(-c3ccccc3)cc2c1=O,118.8,-48.8,144.8*,-22.1
O=C1NC(=O)/C(=C\c2ccc(Oc3cnccn3)cc2)S1,129.0,-42.8,139.7*,-34.6
Oc1ccc(Cl)cc1-c1cc(-c2cccc(Br)c2)n[nH]1,96.8,0.0,100.0,11.0
COc1ccc(OC)c(C2CC(=O)Nc3c2c(=O)[nH]c2ncnn32)c1 (centres undefined),97.9,5.7,92.9,9.4
O=c1[nH]c(=O)n(Cc2ccco2)c2c1C(C(F)(F)F)(C(F)(F)F)N=C(c1ccc(F)cc1)N2,60.3,44.9*,58.7,50.6*
Cc1ccc(C(=O)NNC(=S)Nc2cccc3ccccc23)s1,134.4*,-9.1,108.3,-42.9
CC1=CC(C)=Nc2ccc(C)cc2N1,110.1,-42.3,138.6*,-2.6
Cc1cc(C(=O)Nc2nnc(C3CCCCC3)s2)cs1,101.8,-4.2,105.3,2.2
CCc1nc(SCC(=O)c2cccs2)c2oc3ccccc3c2n1,92.9,-4.7,104.2,11.5
CC(C)CN(C(=O)CN1CCc2ccccc21)c1c(N)n(CC(C)C)c(=O)[nH]c1=O,133.0*,5.1,94.6,-37.3
CN(Cc1c(C(=O)N2CCc3ccccc3C2)nc2ccc(Cl)cn12)C(C1CC1)C1CC1,113.6,9.5,89.8,-11.0
Cc1ccccc1-c1nc2sc3c(c2c(=O)o1)CCC3,96.7,-5.2,104.4,5.3
C/C(=N/NC(=O)c1ccoc1C)c1ccc(NC(=O)c2ccncc2)cc1,106.5,-46.1,143.4*,-9.7
OCCN1CCN(c2ncnc3sc(-c4ccccc4)cc23)CC1,124.0,-12.9,110.5,-27.4
C/C(=N\NC(=O)c1ccc(Cl)cc1)c1ccc(N2CCOCC2)cc1,99.5,8.3,94.3,-1.9
CSc1nc2ccc3nc(NC(=O)c4cccs4)sc3c2s1,88.0,-24.6,122.6,16.4
CC(=O)Nc1c(C)ccc(CNC(=O)COc2cc(C)ccc2C)c1C,103.9,5.7,94.8,4.3
CC1=NN(C(N)=S)C(=O)C1N=Nc1cccc2ccccc12 (centres undefined),114.3,-20.7,117.7,-15.8
O=C(/C=C/Nc1cccc(C(F)(F)F)c1)c1ccco1,117.6,-35.0,132.7*,-13.8
C=CCNc1nc(S(=O)Cc2ccc(C)cc2)nc2c1CCCC2 (centres undefined),92.4,6.4,93.6,11.4
CCCCNC(=O)COC(=O)CNC(=O)c1cc(Cl)cc([N+](=O)[O-])c1,101.7,-7.4,106.6,5.7
Fc1ccc2nc(N3CCOCC3)sc2c1,100.0,-44.5,137.5*,4.8
COc1ccc(CCNC(=O)COC(=O)CCC(=O)c2ccc(F)cc2)cc1OC,103.7,3.2,96.7,-0.4
c1cncc(-c2nc(-c3ccc4c(c3)OCO4)cs2)c1,98.8,-47.0,143.2*,4.9
SMILES,STAT3 activator,STAT1 blocker,STAT1 act,STAT3 inh
CCc1ccc(Nc2ncc3c(n2)CC(c2ccc(OC)cc2)CC3=O)cc1 (centres undefined),100.7,-7.8,107.1,3.8
Cc1cc(C)nc(NS(=O)(=O)c2ccc(NC(=O)C3(c4ccccc4)CCCC3)cc2)n1,102.3,-4.1,103.7,-7.4
COc1cc(CO)ccc1OCC(=O)Nc1ccc(Br)cc1,133.0*,-17.8,113.4,-34.1
O=C(NCc1ccco1)c1cc(-c2ccc(F)cc2)on1,103.2,-46.1,142.3*,-0.4
CCc1ccc(NC(=O)c2cc(-c3cccs3)on2)cc1,97.0,-41.8,136.1*,11.6
O=C(NNc1ccnc2cc(Cl)ccc12)C1CCCCC1,38.8,35.9*,66.0,76.5*
COc1ccc(OC)c(N/C(C)=C/C(=O)c2ccccc2)c1,107.0,-38.4,133.7*,-8.2
COCCNc1c(-c2cc3ccc(C)c(C)c3[nH]c2=O)nc2ccccn12,93.5,-34.4,129.8*,9.9
CCCCOC(=O)Nc1ccc(N(C)C)cc1,107.1,-50.1,144.5*,-11.3
CC(=O)c1ccc(NC(=O)C(=O)c2cn(CC(=O)N3CCCCC3)c3ccccc23)cc1,101.1,1.1,99.0,4.1
COC(=O)C1C(=O)c2c([nH]c(C(=O)OC3CCCC3)c2C)CC1C (centres undefined),107.9,-57.0,144.2*,-9.4
COc1ccc(OC)c(-c2csc(N3CCC(c4ccccc4)CC3)n2)c1,97.3,-6.1,103.8,6.9
CCOc1ccc(C(=O)NCC(=O)OCC(=O)Nc2ccc(C)c(S(=O)(=O)N(C)C)c2)cc1,103.8,-3.9,103.0,-2.2
COc1ccc(Nc2nc(N)nc(CSC(=S)N3CCOCC3)n2)cc1,112.7,-48.5,142.5*,-9.7
COc1cc(/C=N/NC(=O)c2cccnc2)ccc1OCC(=O)Nc1ccccc1Cl,103.9,-38.5,135.8*,-3.0
CCOC(=O)/C(N=Nc1ccc2c(c1)OCO2)=C(\C)O,103.0,-39.5,137.0*,1.3
Cc1cc(N(CCO)CCO)ccc1C(c1ccc(N(CCO)CCO)cc1C)c1ccccc1Cl,98.2,-6.0,105.4,4.4
Brc1ccccc1/C=N/Nc1ccccn1,132.5,-24.7,122.3,-36.8
Cc1ccccc1CSCC(=O)c1c(N)n(CC(C)C)c(=O)n(C)c1=O,67.0,11.8,89.1,43.1
COc1ccc(C(=O)n2nc(-c3ccccc3)nc2SC)cc1,97.8,-4.3,103.9,4.2
O=S(=O)(Nc1ccc(-c2nc3cccnc3s2)cc1)c1ccc(Cl)s1,111.0,-34.6,131.4*,-4.2
Cc1ccc(C)c(/C(O)=C2\C(=O)C(=O)N(CCCN3CCOCC3)C2c2cccnc2)c1 (centres undefined),98.9,11.7,89.3,4.7
Cc1nc([N+](=O)[O-])c(Br)n1CC(=O)c1ccc(Cl)cc1,100.7,5.3,95.1,4.8
Cn1c(NC(=O)/C=C/c2ccccc2)cc(=O)n(C)c1=O,107.7,-42.9,139.0*,-9.5
Clc1ccc(Br)cc1-c1nc(-c2cccnc2)no1,140.8*,-5.6,105.1,-43.1
SMILES,STAT3 activator,STAT1 blocker,STAT1 act,STAT3 inh
COCC(=O)Nc1cc(C(=O)NCCc2ccccc2)ccc1Cl,95.9,-49.2,144.7*,8.3
CN1c2ccsc2/C(=N/Nc2ccc(F)cc2)CS1(=O)=O,125.9,-12.3,111.3,-30.7
FC(F)(F)c1cnc(Sc2ncn[nH]2)c(Cl)c1,104.8,-7.9,105.9,1.3
O=C(Nc1ccc(Cl)c(Cl)c1)Nc1nnc(CSc2ccccc2)s1,97.2,-5.5,105.0,6.8
CCOc1ccc(C(C)=O)cc1CSc1nc2nc(C)cc(C)n2n1,95.5,14.7,83.8,10.0
CCCCCNC(=O)c1c[nH]c2ccc(S(=O)(=O)N3CCC4(CC3)OCCO4)cc2c1=O,84.7,3.6,96.7,20.9
Cc1ncoc1C(=O)Nc1ccc(Oc2ccccc2)cc1,87.2,-3.6,103.3,18.4
CN(c1cc(=O)n2ccccc2n1)C1CCCCC1,105.8,-5.2,104.8,-2.5
